Measurements as given in ChEMBL document CHEMBL1287727, “Structure and biological evaluation of novel cytotoxic sterol glycosides from the marine red alga Peyssonnelia sp” (Bioorg Med Chem, 2010).
Converted amounts (≈) assume the structure as drawn. The source made the active and inactive calls. The rule behind the calls is not given here.

Key:
DU-4475 = assay: Cytotoxicity against human DU4475 cells after 72 hrs by MTS assay; assay type: functional, cell-based; settings: DU-4475, 72 h
MDA-MB-468 = assay: Cytotoxicity against human MDA-MB-468 cells after 72 hrs by MTS assay; assay type: functional, cell-based; settings: MDA-MB-468, 72 h
PC-3 = assay: Cytotoxicity against human PC3 cells after 72 hrs by MTS assay; assay type: functional, cell-based; settings: PC-3, 72 h
[1] = Cytotoxicity against human LNCaP-FGC cells after 72 hrs by MTS assay; assay type: functional, cell-based; settings: LNCaP-Clone-FGC
HCT-116 = assay: Cytotoxicity against human HCT116 cells after 72 hrs by MTS assay; assay type: functional, cell-based; settings: HCT-116, 72 h
MDA-MB-231 = assay: Cytotoxicity against human MDA-MB-231 cells after 72 hrs by MTS assay; assay type: functional, cell-based; settings: MDA-MB-231, 72 h
DU-145 = assay: Cytotoxicity against human DU145 cells after 72 hrs by MTS assay; assay type: functional, cell-based; settings: DU-145, 72 h
BT-549 = assay: Cytotoxicity against human BT549 cells after 72 hrs by MTS assay; assay type: functional, cell-based; settings: BT-549, 72 h
A549 = assay: Cytotoxicity against human A549 cells after 72 hrs by MTS assay; assay type: functional, cell-based; settings: A549, 72 h
[2] = Cytotoxicity against human A2780DDP cells after 72 hrs by MTS assay; assay type: functional, cell-based
CCRF-CEM = assay: Cytotoxicity against human CCRF-CEM cells after 72 hrs by MTS assay; assay type: functional, cell-based
Homo sapiens [3] = species: Homo sapiens; assay: Induction of apoptosis in human A2780DDP cells assessed as PARP cleavage at 10 uM after 48 hrs by flow cytometry; assay type: functional, cell-based
Homo sapiens [4] = species: Homo sapiens; assay: Induction of apoptosis in human A2780DDP cells assessed as PARP cleavage at 10 uM after 24 hrs by flow cytometry; assay type: functional, cell-based
Summary of the method: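 A2780/DDP-S ovarian cancer cells were exposed at 1.0, 3.0 and 10 µM for 24 or 48 h. Apoptosis was scored by flow cytometry as the presence of cleaved PARP, a marker of caspase activation.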

[5] = Cell cycle arrest in human A2780DDP cells at 10 uM after 24 hrs using propidium iodine staining by flow cytometry; assay type: functional, cell-based
Summary of the method: (§1)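 A2780/DDP-S ovarian cancer cells were treated at 1.0, 3.0 and 10 µM for 24 or 48 h. DNA was stained with propidium iodide and cell-cycle distribution was analysed by flow cytometry.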

Enterococcus faecium = assay: Antibacterial activity against vancomycin-resistant Enterococcus faecium ATCC 700221; assay type: functional
Candida albicans = assay: Antifungal activity against amphotericin-resistant Candida albicans ATCC 90873; assay type: functional
[6] = system: Mycobacterium tuberculosis; assay: Antimicrobial activity against Mycobacterium tuberculosis H37Rv by microplate alamar blue assay; assay type: functional, organism-based
Summary of the method: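 M. tuberculosis H37Rv (ATCC 27294) tested by microplate alamar blue assay.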

Plasmodium falciparum = assay: Antimalarial activity against Plasmodium falciparum; assay type: functional, organism-based
Summary of the method: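 Parasite proliferation was read out with a SYBR Green-based assay.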

[7] = Cell cycle arrest in human A2780DDP cells at 10 uM after 48 hrs using propidium iodine staining by flow cytometry; assay type: functional, cell-based; summary of the method: as §1
Staphylococcus aureus = assay: Antibacterial activity against methicillin-resistant Staphylococcus aureus ATCC 33591; assay type: functional

Compound | IC50 (DU-4475) | IC50 (MDA-MB-468) | IC50 (PC-3) | IC50 [1] | IC50 (HCT-116) | IC50 (MDA-MB-231) | IC50 (DU-145) | IC50 (BT-549) | IC50 (A549) | IC50 [2] | IC50 (CCRF-CEM) | Activity (Homo sapiens [3]) | Activity (Homo sapiens [4]) | Activity [5] | Activity (Enterococcus faecium) | MIC (Candida albicans) | IC50 [6] | IC50 (Plasmodium falciparum) | Activity [7] | Activity (Staphylococcus aureus)
CC(C)CCC[C@@H](C)[C@H]1CC[C@H]2[C@@H]3CCC4=C[C@@H](O)CC[C@]4(CO[C@@H]4O[C@H](CO)[C@@H](O)[C@H](O)[C@H]4O)[C@H]3CC[C@]12C | 6.09 µM | 6.69 µM | > 25 µM | 24.2 µM | > 25 µM | 16.9 µM | > 25 µM | 11.9 µM | > 25 µM | > 25 µM | 9.82 µM | – | – | – | – | – | – | – | – | –
CC(C)CCC[C@@H](C)[C@H]1CC[C@H]2[C@@H]3CCC4=CC(=O)CC[C@]4(CO)[C@H]3CC[C@]12C | 1 µM | 3.99 µM | 1.96 µM | 15.6 µM | 20.9 µM | 22.3 µM | 5.05 µM | – | – | – | – | – | – | – | – | – | – | – | – | –
CC(C)CCC[C@@H](C)[C@H]1CC[C@H]2[C@@H]3CCC4=CC(=O)CC[C@]4(C)[C@H]3CC[C@]12C [4-CHOLESTEN 3-ONE] | 6.74 µM | 6.09 µM | > 25 µM | 5.96 µM | 9.58 µM | 13.5 µM | 20.3 µM | – | – | – | – | – | – | – | – | – | – | – | – | –
CC(C)CCC[C@@H](C)[C@H]1CC[C@H]2[C@@H]3CCC4=CC(=O)CC[C@]4(CO[C@@H]4O[C@H](CO)[C@@H](O)[C@H](O)[C@H]4O)[C@H]3CC[C@]12C | 1.29 µM | 0.86 µM | 3.44 µM | 3.4 µM | 3.13 µM | 1.27 µM | 1.31 µM | 1.26 µM | 0.93 µM | 1.39 µM | 1.97 µM | inactive | inactive | inactive | 6.3 µg/mL | 25 µg/mL (≈ 44.4 µM) | > 40 µM | > 40 µM | inactive | –
CC(=O)N[C@H]1[C@H](OC[C@]23CCC(=O)C=C2CC[C@@H]2[C@@H]3CC[C@]3(C)[C@@H]([C@H](C)CCCC(C)C)CC[C@@H]23)O[C@H](CO)[C@@H](O)[C@@H]1O | 2.44 µM | 0.71 µM | 2.4 µM | 1.48 µM | 2.23 µM | 1.01 µM | 1.35 µM | 1.24 µM | 0.97 µM | 1.35 µM | 1.45 µM | inactive | – | inactive | 12.5 µg/mL | 25 µg/mL (≈ 41.4 µM) | > 40 µM | > 40 µM | inactive | 3.1 µg/mL
CC(=O)N[C@H]1[C@H](OC[C@]23CC[C@H](O)C=C2CC[C@@H]2[C@@H]3CC[C@]3(C)[C@@H]([C@H](C)CCCC(C)C)CC[C@@H]23)O[C@H](CO)[C@@H](O)[C@@H]1O | 6.12 µM | 7.13 µM | 9.61 µM | 21.4 µM | > 25 µM | 10.2 µM | > 25 µM | 10.1 µM | > 25 µM | 8.98 µM | 10.7 µM | – | – | – | – | – | – | – | – | –
CC(C)CCC[C@@H](C)[C@H]1CC[C@H]2[C@@H]3CCC4=C[C@@H](O)CC[C@]4(C)[C@H]3CC[C@]12C | > 25 µM | > 25 µM | > 25 µM | > 25 µM | > 25 µM | > 25 µM | > 25 µM | – | – | – | – | – | – | – | – | – | – | – | – | –
